Series [1] has as its target T1, Liver carboxylesterase (Sus scrofa, UniProt Q29550).
T1 sequence (Q29550 whole entry): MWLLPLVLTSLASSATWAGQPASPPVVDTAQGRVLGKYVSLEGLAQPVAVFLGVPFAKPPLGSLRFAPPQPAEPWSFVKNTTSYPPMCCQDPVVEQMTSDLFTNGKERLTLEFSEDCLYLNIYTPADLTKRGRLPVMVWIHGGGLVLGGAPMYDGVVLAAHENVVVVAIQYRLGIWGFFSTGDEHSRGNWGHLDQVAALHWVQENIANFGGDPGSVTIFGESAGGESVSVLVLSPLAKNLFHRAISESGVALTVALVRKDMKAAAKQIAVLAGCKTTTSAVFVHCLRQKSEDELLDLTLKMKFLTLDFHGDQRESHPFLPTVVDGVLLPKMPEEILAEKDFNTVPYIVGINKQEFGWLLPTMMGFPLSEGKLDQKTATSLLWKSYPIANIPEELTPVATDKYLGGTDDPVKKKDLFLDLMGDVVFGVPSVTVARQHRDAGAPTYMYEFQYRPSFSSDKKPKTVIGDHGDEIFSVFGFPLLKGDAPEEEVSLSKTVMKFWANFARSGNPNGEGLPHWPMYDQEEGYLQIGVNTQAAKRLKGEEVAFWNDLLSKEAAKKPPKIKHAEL
The experiment in a line: Inhibition of Sus scrofa (pig) carboxylesterase isolated from liver in using p-nitrophenyl acetate as substrate incubated for 5 min prior to substrate addition measured for 2 min by spectrophotometric analysis. An outline of the steps: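 Crude porcine liver carboxylesterase, partially purified, working solution 0.02 mg total protein/mL (0.3 units/mL) in 0.1 M sodium phosphate, pH 7.4; […]. Inhibitors from DMF stocks (≤1% DMF, solvent-corrected). PNPA at 0.5 mM final, 30 °C, kinetic read at 405 nm.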

The target of series [2] is T2, Liver carboxylesterase B-1 (Rattus norvegicus, UniProt Q63010).
T2 sequence (Q63010 whole entry): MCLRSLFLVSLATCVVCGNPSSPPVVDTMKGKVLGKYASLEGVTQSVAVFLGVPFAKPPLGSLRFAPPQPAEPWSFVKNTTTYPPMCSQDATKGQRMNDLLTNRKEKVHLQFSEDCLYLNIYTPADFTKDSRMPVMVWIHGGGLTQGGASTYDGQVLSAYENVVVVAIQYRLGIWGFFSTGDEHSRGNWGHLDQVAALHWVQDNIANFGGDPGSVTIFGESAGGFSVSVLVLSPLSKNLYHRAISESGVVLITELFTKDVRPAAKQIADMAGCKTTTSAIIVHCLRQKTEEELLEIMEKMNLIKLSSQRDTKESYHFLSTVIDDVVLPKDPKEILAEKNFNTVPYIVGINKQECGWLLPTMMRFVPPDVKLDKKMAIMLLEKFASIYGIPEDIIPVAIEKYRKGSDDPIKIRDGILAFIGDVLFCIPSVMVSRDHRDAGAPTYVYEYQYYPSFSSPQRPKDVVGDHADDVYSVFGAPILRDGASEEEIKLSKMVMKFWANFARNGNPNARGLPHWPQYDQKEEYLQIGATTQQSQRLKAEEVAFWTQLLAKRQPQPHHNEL
The series can be described thus: Inhibition of carboxylesterase in Fischer 344 Rattus norvegicus (rat) liver microsomes using p-nitrophenyl acetate as substrate incubated for 5 min prior to substrate addition measured for 2 min by spectrophotometric analysis. Put shortly:
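Livers from 8-week-old rats, perfused with 1% KCl; 100000g microsomal pellet solubilized in 1% n-octyl β-D-glucopyranoside and recentrifuged. Assayed at 0.8 mg/mL protein in 0.1 M sodium phosphate pH 7.4, 30 °C. PNPA 0.5 mM final, read at 405 nm. DMF ≤1%, solvent-corrected.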
(Liver microsomes are vesicles of endoplasmic reticulum, rich in cytochrome P450 enzymes.)

For series [3], the target named is T3, Juvenile hormone esterase (Trichoplusia ni, UniProt P30809+P30810).
T3 sequence (P30809 whole entry): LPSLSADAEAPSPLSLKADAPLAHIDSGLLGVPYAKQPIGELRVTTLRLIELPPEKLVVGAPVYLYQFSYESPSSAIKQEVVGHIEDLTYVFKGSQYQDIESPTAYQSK
T3 sequence (P30810 whole entry): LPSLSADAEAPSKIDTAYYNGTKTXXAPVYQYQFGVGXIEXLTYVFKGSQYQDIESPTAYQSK
The series can be described thus: Inhibition of Trichoplusia ni (cabbage looper) juvenile hormone esterase isolated from fifth-intsar larval stage using [3H]JH 3 as substrate incubated for 10 min prior to substrate addition measured after 15 min by liquid scintillation counting. Type of series: protein assay. Put shortly: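 Day-2 fifth-instar larval hemolymph collected with PTU, spun at 1000g, diluted 1:1 in 0.1 M phosphate pH 7.4 with 0.01% PTU, then diluted 300-fold in 0.1 M sodium phosphate pH 7.4 containing 0.1 mg/mL BSA. Inhibitors (DMF ≤1%) preincubated at 30 °C. JH III 5 µM final, 30 °C. Isooctane partition, aqueous-phase radioactivity counted.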

The nature of series [4]: Solubility of the compound in sodium phosphate buffer at pH 7.4. Type of series: physicochemical.

Ten compounds from ChEMBL document CHEMBL3046597, “Synthesis of new carboxylesterase inhibitors and evaluation of potency and water solubility” (Chem Res Toxicol, 2001) can be followed below.

A word on the pIC50: it is the IC50 on a negative log10 scale, so that one unit is a factor of ten. Low values mean a high IC50, high ones a low IC50. What is called IC50 is the concentration at which inhibition is half-maximal. By solubility is commonly meant how much of the substance goes into solution per volume.

pIC50: −log10 of the molar value. In brackets after ≈: the same amount, converted by molar mass.

For `O=S(=O)(CCc1ccccc1)CC(O)(O)C(F)(F)F`, the negative logarithm of the IC50 (pIC50) in series [1] is 5.47; in series [2], 5.82. In series [3], the 50% inhibitory concentration (IC50) is 1780 nM.

In the case of `CCCCCCCCCCSCC(=O)C(F)(F)F`, the pIC50 was 6.87 in series [1] and 6.94 in series [2]. The same compound yielded an IC50 in series [3] of 20 nM.

For `CCCCCCCCCCCCSCC(=O)C(F)(F)F`, the pIC50 in series [1] is 6.92; in series [2], 6.79. Besides, the concentration for half-maximal inhibition (IC50) in series [3] is reported as 15 nM.

Consider `CCCCCCSCC(=O)C(F)(F)F`, for which the negative-log IC50 (pIC50) in series [1] was 7.27; in series [2], 7.26.

As for `CCCCCCS(=O)(=O)CC(O)(O)C(F)(F)F`, the negative logarithm of the IC50 (pIC50) in series [1] was 4.41; in series [2], 5.89. The compound further showed an IC50 in series [3] of 354 nM.

For the compound `CCCCCCCCS(=O)(=O)CC(O)(O)C(F)(F)F`, the solubility in series [4] came out at 1500 µM (≈ 460 µg/mL). Besides, the results for the negative-log IC50 (pIC50) in series [1] and in series [2] were 5.25 and 7.61, respectively. For the same compound, the 50% inhibitory concentration (IC50) in series [3] amounted to 147 nM.

`O=C(CSCCc1ccccc1)C(F)(F)F`: the negative-log IC50 (pIC50) in series [1] was 7.12; in series [2], 6.79.

Take `CCCCCCCCCCCCS(=O)(=O)CC(O)(O)C(F)(F)F`: the negative-log IC50 (pIC50) was 6.33 in series [1] and 7.99 in series [2]. The same compound came in with an IC50 in series [3] of 191 nM.

As for `CCCCCCCCCCS(=O)(=O)CC(O)(O)C(F)(F)F`, the figures for the pIC50 in series [1] and in series [2] were 5.85 and 8.20, respectively. In series [3], this compound returned an IC50 of 119 nM.

As for `CCCCCCCCSCC(=O)C(F)(F)F`, the concentration in solution in series [4] (solubility) was 200 µM (≈ 51.3 µg/mL). In addition, the negative-log IC50 (pIC50) in series [1] and in series [2] was 7.43 throughout. In addition, the IC50 in series [3] is reported as 1.6 nM.
